Measurements as given in ChEMBL document CHEMBL1147663, “Structure-activity relationships of bifunctional peptides based on overlapping pharmacophores at opioid and cholecystokinin receptors” (J Med Chem, 2006).
The source made the active and inactive calls. The calls are words filed in the database; no cut-off is given here.

The compounds below were run against T1, Cholecystokinin receptor type A (Homo sapiens) (UniProt P32238). Conditions: HEK293.
T1 sequence (whole entry): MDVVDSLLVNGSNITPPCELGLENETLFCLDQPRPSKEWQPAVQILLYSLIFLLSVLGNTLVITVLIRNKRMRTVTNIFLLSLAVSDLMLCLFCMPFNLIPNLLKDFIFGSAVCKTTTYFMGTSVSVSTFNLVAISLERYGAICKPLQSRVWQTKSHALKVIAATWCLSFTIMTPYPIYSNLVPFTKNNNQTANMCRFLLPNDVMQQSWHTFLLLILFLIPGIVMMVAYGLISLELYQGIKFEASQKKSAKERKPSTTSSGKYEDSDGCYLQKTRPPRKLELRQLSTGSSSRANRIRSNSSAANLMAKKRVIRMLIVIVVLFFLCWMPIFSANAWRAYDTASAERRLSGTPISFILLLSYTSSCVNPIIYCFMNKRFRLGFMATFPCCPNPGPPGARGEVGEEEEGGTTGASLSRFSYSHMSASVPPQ
`CCCC[C@@H](NC(=O)[C@@H](N)Cc1ccc(O)cc1)C(=O)NCC(=O)N[C@H](Cc1c[nH]c2ccccc12)C(=O)N(C)[C@@H](CCCC)C(=O)N[C@@H](CC(=O)O)C(=O)N[C@@H](Cc1ccccc1)C(N)=O` was tested, and the “Log EC50” value was “inactive”.

These compounds were tested against T2, Delta-type opioid receptor (Homo sapiens, UniProt P41143) (assay: Activity against [35S]GTP-gamma-S binding to human delta opioid receptor expressed in HN9.10 cells). Conditions: not given.
T2 sequence (P41143 whole entry): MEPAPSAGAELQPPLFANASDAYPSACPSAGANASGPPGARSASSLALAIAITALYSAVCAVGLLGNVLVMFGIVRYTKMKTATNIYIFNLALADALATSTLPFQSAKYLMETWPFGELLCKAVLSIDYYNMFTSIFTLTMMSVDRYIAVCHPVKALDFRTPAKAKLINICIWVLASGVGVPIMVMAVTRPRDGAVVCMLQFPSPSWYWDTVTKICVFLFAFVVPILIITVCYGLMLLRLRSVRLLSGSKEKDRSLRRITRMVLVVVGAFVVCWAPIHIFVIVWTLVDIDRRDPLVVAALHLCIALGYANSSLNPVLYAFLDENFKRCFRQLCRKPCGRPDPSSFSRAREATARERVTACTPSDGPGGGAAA
Format: functional, cell-based
Procedure, shortened: (§1)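 Membranes (10 μg) from HN9.10 cells stably expressing hDOR or rMOR; various drug concentrations in duplicate or triplicate, 90 min at 30 °C in HEPES pH 7.4 with GDP, MgCl2, NaCl, 0.1 nM [35S]GTPγS; filtration, scintillation counting.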
In the case of `CCCC[C@H](NC(=O)[C@H](Cc1c[nH]c2ccccc12)NC(=O)CNC(=O)[C@@H](CCCC)NC(=O)[C@@H](N)Cc1ccc(O)cc1)C(=O)N[C@@H](CC(=O)O)C(=O)N[C@@H](Cc1ccccc1)C(N)=O`, the EC50 is reported as 4.5 nM and the Emax is reported as 81%.

What follows are compounds tested against T3, Gastrin/cholecystokinin type B receptor (Homo sapiens) (UniProt P32239). Conditions: HEK293.
T3 sequence (whole entry): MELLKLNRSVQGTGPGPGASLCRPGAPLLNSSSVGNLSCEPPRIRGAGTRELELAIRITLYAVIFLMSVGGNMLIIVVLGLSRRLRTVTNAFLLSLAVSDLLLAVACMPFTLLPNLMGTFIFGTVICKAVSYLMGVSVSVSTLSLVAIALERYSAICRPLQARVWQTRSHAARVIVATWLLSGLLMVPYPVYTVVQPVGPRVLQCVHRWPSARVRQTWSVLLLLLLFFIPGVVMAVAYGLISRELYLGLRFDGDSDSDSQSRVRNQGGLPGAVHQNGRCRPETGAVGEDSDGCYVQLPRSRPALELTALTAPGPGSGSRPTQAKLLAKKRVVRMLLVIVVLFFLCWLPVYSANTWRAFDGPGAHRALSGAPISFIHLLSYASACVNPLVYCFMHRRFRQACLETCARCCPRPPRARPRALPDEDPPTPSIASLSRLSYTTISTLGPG
In the case of `CCCC[C@@H](NC(=O)[C@@H](N)Cc1ccc(O)cc1)C(=O)NCC(=O)N[C@H](Cc1c[nH]c2ccccc12)C(=O)N(C)[C@@H](CCCC)C(=O)N[C@@H](CC(=O)O)C(=O)N[C@@H](Cc1ccccc1)C(N)=O`, the “Log EC50” value is reported as “inactive”.

The compounds below were run against Mu-type opioid receptor (Cavia porcellus) (UniProt P97266) (assay: Agonist activity at mu opioid receptor assessed as inhibition of electrically stimulated Hartley guinea pig ileum contraction at 1 uM). Conditions: not given.
Chain of Mu-type opioid receptor (Cavia porcellus) (P97266 whole entry): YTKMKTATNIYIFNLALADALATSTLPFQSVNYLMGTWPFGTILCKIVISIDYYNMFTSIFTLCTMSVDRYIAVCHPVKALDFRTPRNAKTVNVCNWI
Format: functional, tissue-based
Procedure, shortened: (§2)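 Longitudinal muscle–myenteric plexus strips from male Hartley guinea pig ileum, 1 g tension, oxygenated Krebs at 37 °C; 0.1 Hz, 0.4 ms supramaximal stimulation. […] Integrity checked with 10 nM PL-017. Hill-equation fit, at least four tissues.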
Compound `CCCC[C@@H](NC(=O)[C@@H](N)Cc1ccc(O)cc1)C(=O)NCC(=O)N[C@H](Cc1c[nH]c2ccccc12)C(=O)N(C)[C@@H](CCCC)C(=O)N[C@@H](CC(=O)O)C(=O)N[C@@H](Cc1ccccc1)C(N)=O` has an inhibition of 8.8%.

Each compound was assayed against T4, Cholecystokinin receptor type A (Homo sapiens, UniProt P32238) (assay: Displacement of [125I]CCK-8(SO3) from human CCK1 receptor expressed in HEK293 cells). Conditions: not given.
T4 sequence (P32238 whole entry): T1 sequence (whole entry)
Format: cell-based
Compound `CCCC[C@@H](NC(=O)[C@@H](N)Cc1ccc(O)cc1)C(=O)NCC(=O)N[C@H](Cc1c[nH]c2ccccc12)C(=O)N(C)[C@@H](CCCC)C(=O)N[C@@H](CC(=O)O)C(=O)N[C@@H](Cc1ccccc1)C(N)=O` has an IC50 of 9120 nM and a Ki of 910 nM. With `CCCC[C@H](NC(=O)[C@H](Cc1c[nH]c2ccccc12)NC(=O)CNC(=O)[C@@H](CCCC)NC(=O)[C@@H](N)Cc1ccc(O)cc1)C(=O)N[C@@H](CC(=O)O)C(=O)N[C@@H](Cc1ccccc1)C(N)=O` the IC50 was 9.55 nM and the Ki was 9.6 nM.

The compounds below were run against T5, Mu-type opioid receptor (Rattus norvegicus, UniProt P33535) (assay: Displacement of [3H]DAMGO from rat mu opioid receptor expressed in HN9.10 cells). Conditions: not given.
T5 sequence (P33535 whole entry): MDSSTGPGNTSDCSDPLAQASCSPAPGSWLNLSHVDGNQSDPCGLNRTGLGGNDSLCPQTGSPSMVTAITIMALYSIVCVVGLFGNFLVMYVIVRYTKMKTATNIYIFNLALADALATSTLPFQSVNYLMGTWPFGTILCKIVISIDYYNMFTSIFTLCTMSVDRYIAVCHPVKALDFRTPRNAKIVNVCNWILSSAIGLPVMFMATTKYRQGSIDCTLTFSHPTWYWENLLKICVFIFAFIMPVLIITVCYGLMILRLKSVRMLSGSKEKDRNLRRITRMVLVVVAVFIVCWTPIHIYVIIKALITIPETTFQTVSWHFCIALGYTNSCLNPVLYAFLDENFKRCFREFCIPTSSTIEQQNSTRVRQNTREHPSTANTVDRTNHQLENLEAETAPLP
Format: cell-based
Procedure, shortened: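 HN9.10 cell membranes (50 μg) expressing rMOR, 10 test concentrations with 1.0 nM [3H]DAMGO in 50 mM Tris pH 7.4 with peptidase inhibitors and BSA, 3 h at 25 °C, duplicates; filtration, scintillation counting. Nonspecific with 10 μM naloxone. Ki by Cheng–Prusoff.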
For `CCCC[C@@H](NC(=O)[C@@H](N)Cc1ccc(O)cc1)C(=O)NCC(=O)N[C@H](Cc1c[nH]c2ccccc12)C(=O)N(C)[C@@H](CCCC)C(=O)N[C@@H](CC(=O)O)C(=O)N[C@@H](Cc1ccccc1)C(N)=O`, the IC50 was 2880 nM and the Ki was 1200 nM. `CCCC[C@H](NC(=O)[C@H](Cc1c[nH]c2ccccc12)NC(=O)CNC(=O)[C@@H](CCCC)NC(=O)[C@@H](N)Cc1ccc(O)cc1)C(=O)N[C@@H](CC(=O)O)C(=O)N[C@@H](Cc1ccccc1)C(N)=O` was tested, and the IC50 was 60.3 nM and the Ki was 26 nM.

The compounds below were run against Mu-type opioid receptor (Cavia porcellus, UniProt P97266) (assay: Agonist activity at mu opioid receptor assessed as inhibition of electrically stimulated Hartley guinea pig ileum contraction). Conditions: not given.
Chain of Mu-type opioid receptor (Cavia porcellus, UniProt P97266) (P97266 whole entry): as the sequence (P97266 whole entry) above
Format: functional, tissue-based
Procedure, shortened: as §2
`CCCC[C@H](NC(=O)[C@H](Cc1c[nH]c2ccccc12)NC(=O)CNC(=O)[C@@H](CCCC)NC(=O)[C@@H](N)Cc1ccc(O)cc1)C(=O)N[C@@H](CC(=O)O)C(=O)N[C@@H](Cc1ccccc1)C(N)=O` was tested, and the IC50 was 210 nM.

These compounds were tested against T2, Delta-type opioid receptor (assay: Displacement of [3H]DPDPE from human delta opioid receptor expressed in HN9.10 cells). Conditions: not given.
Format: cell-based
Procedure, shortened: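 HN9.10 cell membranes (50 μg) expressing hDOR, 10 test concentrations with 1.0 nM [3H]DPDPE in 50 mM Tris pH 7.4 with peptidase inhibitors and BSA, 3 h at 25 °C, duplicates; filtration, scintillation counting. Nonspecific with 10 μM naloxone. Ki by Cheng–Prusoff.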
Compound `CCCC[C@@H](NC(=O)[C@@H](N)Cc1ccc(O)cc1)C(=O)NCC(=O)N[C@H](Cc1c[nH]c2ccccc12)C(=O)N(C)[C@@H](CCCC)C(=O)N[C@@H](CC(=O)O)C(=O)N[C@@H](Cc1ccccc1)C(N)=O` has an IC50 of 724 nM and a Ki of 310 nM. Compound `CCCC[C@H](NC(=O)[C@H](Cc1c[nH]c2ccccc12)NC(=O)CNC(=O)[C@@H](CCCC)NC(=O)[C@@H](N)Cc1ccc(O)cc1)C(=O)N[C@@H](CC(=O)O)C(=O)N[C@@H](Cc1ccccc1)C(N)=O` has an IC50 of 6.03 nM and a Ki of 2.6 nM.

What follows are compounds tested against T4, Cholecystokinin receptor type A (assay: Antagonist activity at CCK1 receptor expressed in HEK 293 cells assessed as accumulation of [3H]inositol phosphates by PI assay). Conditions: not given.
Format: functional, cell-based, HEK293
In the case of `CCCC[C@H](NC(=O)[C@H](Cc1c[nH]c2ccccc12)NC(=O)CNC(=O)[C@@H](CCCC)NC(=O)[C@@H](N)Cc1ccc(O)cc1)C(=O)N[C@@H](CC(=O)O)C(=O)N[C@@H](Cc1ccccc1)C(N)=O`, the EC50 is reported as 2500 nM.

Each compound was assayed against T5, Mu-type opioid receptor (assay: (§3) Activity against [35S]GTP-gamma-S binding to rat mu opioid receptor expressed in HN9.10 cells). Conditions: not given.
Format: functional, cell-based
Procedure, shortened: as §1
For `CCCC[C@@H](NC(=O)[C@@H](N)Cc1ccc(O)cc1)C(=O)NCC(=O)N[C@H](Cc1c[nH]c2ccccc12)C(=O)N(C)[C@@H](CCCC)C(=O)N[C@@H](CC(=O)O)C(=O)N[C@@H](Cc1ccccc1)C(N)=O`, the EC50 was 250 nM. For `CCCC[C@H](NC(=O)[C@H](Cc1c[nH]c2ccccc12)NC(=O)CNC(=O)[C@@H](CCCC)NC(=O)[C@@H](N)Cc1ccc(O)cc1)C(=O)N[C@@H](CC(=O)O)C(=O)N[C@@H](Cc1ccccc1)C(N)=O`, the EC50 was 0.46 nM.

Each compound was assayed against Mu-type opioid receptor (Rattus norvegicus) (UniProt P33535) (assay: as §3). Conditions: not given.
Chain of Mu-type opioid receptor (Rattus norvegicus) (P33535 whole entry): as the sequence (P33535 whole entry) above
Format: functional, cell-based
Procedure, shortened: as §1
Compound `CCCC[C@@H](NC(=O)[C@@H](N)Cc1ccc(O)cc1)C(=O)NCC(=O)N[C@H](Cc1c[nH]c2ccccc12)C(=O)N(C)[C@@H](CCCC)C(=O)N[C@@H](CC(=O)O)C(=O)N[C@@H](Cc1ccccc1)C(N)=O` has an Emax of 47%. In the case of `CCCC[C@H](NC(=O)[C@H](Cc1c[nH]c2ccccc12)NC(=O)CNC(=O)[C@@H](CCCC)NC(=O)[C@@H](N)Cc1ccc(O)cc1)C(=O)N[C@@H](CC(=O)O)C(=O)N[C@@H](Cc1ccccc1)C(N)=O`, the Emax is reported as 88%.

The compounds below were run against T6, Gastrin/cholecystokinin type B receptor (Homo sapiens, UniProt P32239) (assay: Displacement of [125I]CCK-8(SO3) from human CCK2 receptor expressed in HEK293 cells). Conditions: not given.
T6 sequence (P32239 whole entry): T3 sequence (whole entry)
Format: cell-based
Compound `CCCC[C@@H](NC(=O)[C@@H](N)Cc1ccc(O)cc1)C(=O)NCC(=O)N[C@H](Cc1c[nH]c2ccccc12)C(=O)N(C)[C@@H](CCCC)C(=O)N[C@@H](CC(=O)O)C(=O)N[C@@H](Cc1ccccc1)C(N)=O` has an IC50 of 1100 nM and a Ki of 1100 nM. In the case of `CCCC[C@H](NC(=O)[C@H](Cc1c[nH]c2ccccc12)NC(=O)CNC(=O)[C@@H](CCCC)NC(=O)[C@@H](N)Cc1ccc(O)cc1)C(=O)N[C@@H](CC(=O)O)C(=O)N[C@@H](Cc1ccccc1)C(N)=O`, the IC50 is reported as 15.1 nM and the Ki is reported as 15 nM.

What follows are compounds tested against Delta-type opioid receptor (Mus musculus, UniProt P32300) (assay: Agonist activity at delta opioid receptor assessed as inhibition of electrically stimulated ICR mouse vas deferens contraction). Conditions: not given.
Chain of Delta-type opioid receptor (Mus musculus, UniProt P32300) (P32300 whole entry): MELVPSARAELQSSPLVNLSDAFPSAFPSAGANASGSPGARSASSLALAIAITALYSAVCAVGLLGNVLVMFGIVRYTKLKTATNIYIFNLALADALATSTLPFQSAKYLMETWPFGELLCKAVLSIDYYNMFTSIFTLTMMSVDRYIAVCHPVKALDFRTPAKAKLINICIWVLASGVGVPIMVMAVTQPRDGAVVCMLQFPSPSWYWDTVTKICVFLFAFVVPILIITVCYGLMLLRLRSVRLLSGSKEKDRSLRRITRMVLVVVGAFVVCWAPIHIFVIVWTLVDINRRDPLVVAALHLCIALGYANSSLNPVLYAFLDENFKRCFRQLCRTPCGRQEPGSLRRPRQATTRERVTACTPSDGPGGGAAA
Format: functional, tissue-based
Procedure, shortened: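 Vas deferens from male ICR mice, in 20 mL baths at 0.5 g tension, Mg-free oxygenated Krebs, 37 °C; electrical stimulation 0.1 Hz, 2.0 ms pulses, supramaximal voltage. Cumulative addition to maximal inhibition; integrity checked with 10 nM DPDPE. IC50 by Hill-equation nonlinear least-squares fit, at least four tissues.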
For `CCCC[C@@H](NC(=O)[C@@H](N)Cc1ccc(O)cc1)C(=O)NCC(=O)N[C@H](Cc1c[nH]c2ccccc12)C(=O)N(C)[C@@H](CCCC)C(=O)N[C@@H](CC(=O)O)C(=O)N[C@@H](Cc1ccccc1)C(N)=O`, the IC50 was 700 nM. In the case of `CCCC[C@H](NC(=O)[C@H](Cc1c[nH]c2ccccc12)NC(=O)CNC(=O)[C@@H](CCCC)NC(=O)[C@@H](N)Cc1ccc(O)cc1)C(=O)N[C@@H](CC(=O)O)C(=O)N[C@@H](Cc1ccccc1)C(N)=O`, the IC50 is reported as 23 nM.

What follows are compounds tested against T6, Gastrin/cholecystokinin type B receptor (assay: Antagonist activity at CCK2 receptor expressed in HEK293 cells assessed as accumulation of [3H]inositol phosphates by PI assay). Conditions: not given.
Format: functional, cell-based
`CCCC[C@H](NC(=O)[C@H](Cc1c[nH]c2ccccc12)NC(=O)CNC(=O)[C@@H](CCCC)NC(=O)[C@@H](N)Cc1ccc(O)cc1)C(=O)N[C@@H](CC(=O)O)C(=O)N[C@@H](Cc1ccccc1)C(N)=O` was tested, and the EC50 was 1900 nM.
